Values after ≈ are worked out from the molar mass of the structure shown.
Assays:
[1] = Metabolic stability in human liver microsomes assessed as parent compound remaining at 1 uM incubated for 30 mins; assay type: ADME, Microsome; settings: microsomes, 0.5 h, 1 µM
Procedure, shortened: (§1)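 Test compound at 1 μM incubated 30 min with human, rat or mouse liver microsomes (1 mg/mL); parent remaining expressed as %.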

[2] = Kinetic aqueous solubility of the compound in pH 7.4 PBS buffer by UV/Visible absorbance analysis; assay type: physicochemical; settings: read-out: Kinetic_solubility
Procedure, shortened: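 Kinetic solubility determined in PBS at pH 7.4 by UV/Vis absorbance, reported in μM.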

Cytochrome P450 1A2 = biological target: T1, Cytochrome P450 1A2 (Homo sapiens, UniProt P05177); assay: Inhibition of recombinant CYP1A2 (unknown origin) by fluorescence-based assay; assay type: ADME
T1 sequence (P05177 whole entry): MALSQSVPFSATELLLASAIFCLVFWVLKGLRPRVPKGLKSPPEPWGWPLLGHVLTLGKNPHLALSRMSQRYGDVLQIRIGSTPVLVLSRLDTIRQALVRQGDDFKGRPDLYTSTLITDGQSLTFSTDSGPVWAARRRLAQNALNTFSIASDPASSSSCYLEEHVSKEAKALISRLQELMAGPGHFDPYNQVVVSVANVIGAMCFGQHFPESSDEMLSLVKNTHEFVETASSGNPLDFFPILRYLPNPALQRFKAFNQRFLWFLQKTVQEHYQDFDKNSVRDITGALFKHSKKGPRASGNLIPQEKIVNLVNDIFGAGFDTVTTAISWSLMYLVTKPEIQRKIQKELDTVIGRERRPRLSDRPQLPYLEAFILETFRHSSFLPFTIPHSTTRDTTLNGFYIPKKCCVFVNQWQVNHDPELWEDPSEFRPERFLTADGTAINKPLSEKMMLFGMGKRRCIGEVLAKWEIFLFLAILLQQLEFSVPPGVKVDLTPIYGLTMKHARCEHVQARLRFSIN
Procedure, shortened: (§2)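 Recombinant CYP isoforms (five tested) screened for inhibition in fluorescence-based assays; IC50 in μM.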

Gamma-secretase = assay: Modulation of gamma secretase in human SH-SY5Y cells overexpressing wild type APP751 assessed as inhibition of amyloid beta (35 to 42 residues) formation incubated for overnight by ELISA; assay type: cell-based
Procedure, shortened: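 SHSY5Y-APP751 cells plated at 75K/well and incubated overnight at 37 °C, then treated 24 h over 10 concentrations ([…]–10 μM, 1:3.16 steps, in duplicate). Medium Aβ42 measured by sandwich ELISA (Aβ35–42 capture, AP-conjugated Aβ1–12 detection, CDP-Star luminescence) against an Aβ42 standard curve.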

Cytochrome P450 3A4 = Cytochrome P450 3A4 (Homo sapiens, UniProt P08684); assay: Inhibition of recombinant CYP3A4 (unknown origin) by fluorescence-based assay; assay type: ADME
Cytochrome P450 2D6 = Cytochrome P450 2D6 (Homo sapiens, UniProt P10635); assay: Inhibition of recombinant CYP2D6 (unknown origin) by fluorescence-based assay; assay type: ADME; procedure, shortened: as §2
Cytochrome P450 2C19 = Cytochrome P450 2C19 (Homo sapiens, UniProt P33261); assay: Inhibition of recombinant CYP2C19 (unknown origin) by fluorescence-based assay; assay type: ADME; procedure, shortened: as §2
[3] = Metabolic stability in rat liver microsomes assessed as parent compound remaining at 1 uM incubated for 30 mins; assay type: ADME, Microsome; settings: 0.5 h; procedure, shortened: as §1
Cytochrome P450 2C9 = Cytochrome P450 2C9 (Homo sapiens, UniProt P11712); assay: Inhibition of recombinant CYP2C9 (unknown origin) by fluorescence-based assay; assay type: ADME; procedure, shortened: as §2
[4] = Metabolic stability in mouse liver microsomes assessed as parent compound remaining at 1 uM incubated for 30 mins; assay type: ADME, Microsome; settings: 0.5 h; procedure, shortened: as §1
[5] = Apparent permeability from apical to basolateral membrane in MDCK-MDR1 cells; assay type: ADME, cell-based, Canis lupus familiaris; settings: dog
Procedure, shortened: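 Apical-to-basolateral apparent permeability (×10⁻⁶ cm/s) measured across MDR1-MDCK cell monolayers.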

[6] = biological target: Voltage-gated inwardly rectifying potassium channel KCNH2 (Homo sapiens, UniProt Q12809); assay: Inhibition of human ERG expressed in HEK293 cells by patch clamp assay; assay type: cell-based
[7] = Efflux ratio of apparent permeability from basolateral to apical membrane over apical to basolateral membrane in MDCK-MDR1 cells; assay type: ADME, cell-based, Canis lupus familiaris; settings: dog
Procedure, shortened: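 Calculated as B-A/A-B apparent permeability ratio across MDR1-MDCK cell monolayers; A-B permeability expressed as ×10⁻⁶ cm/s.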

[8] = Volume of distribution at steady state in CD-1 mouse at 1 mg/kg, iv administered as single dose measured up to 24 hrs; assay type: ADME, organism-based; settings: in vivo
Procedure, shortened: (§3)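 Male CD-1 mice, 6–8 weeks old, single tail-vein dose in 3% NMP/45% PEG300/12% ethanol/40% sterile water. Retro-orbital plasma (K3EDTA) taken at 0.083, 0.25, 0.5, 1, 2, 4, 8 and 24 h, n=3/timepoint, analysed by HPLC/MS/MS. Non-compartmental analysis (Model 201, uniform weighting); Tmax read directly from the data.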

[9] = Cmax in CD-1 mouse at 1 mg/kg, iv administered as single dose measured up to 24 hrs; assay type: ADME, organism-based; parameters: route intravenous, dose 1 mg/kg, time <=24; settings: in vivo
Procedure, shortened: (§4)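 Male CD-1 mice, 6–8 weeks old, single dose by tail vein (1 mg/kg, 3% NMP/45% PEG300/12% ethanol/40% water) or oral gavage (5 mg/kg, 5% NMP/95% PEG300). Retro-orbital plasma sampled 0.083 (iv only) to 24 h, n=3/timepoint, and analysed by HPLC/MS/MS. Non-compartmental analysis. Half-life taken from the terminal phase using ≥3 non-zero points after Tmax.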

[10] = AUClast in CD-1 mouse at 1 mg/kg, iv administered as single dose measured up to 24 hrs; assay type: ADME, organism-based; parameters: route intravenous, dose 1 mg/kg, time <=24; settings: in vivo; procedure, shortened: as §4
[11] = Half life in CD-1 mouse at 1 mg/kg, iv administered as single dose measured up to 24 hrs; assay type: ADME, organism-based; settings: mouse, in vivo, 1 mg/kg, 24 h; procedure, shortened: as §4
[12] = Tmax in CD-1 mouse at 5 mg/kg, po administered as single dose measured up to 24 hrs; assay type: ADME, organism-based; settings: in vivo
Procedure, shortened: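 Male CD-1 mice, 6–8 weeks old, single oral gavage dose in 5% NMP/95% PEG300. Plasma (K3EDTA, retro-orbital, under isoflurane) taken at 0.25, 0.5, 1, 2, 4, 8 and 24 h, n=3/timepoint, analysed by HPLC/MS/MS. Non-compartmental extravascular analysis (Model 200); Tmax taken directly from the data.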

[13] = Ratio of drug concentration in CD-1 mouse brain to plasma at 5 mg/kg, po measured after 1 hr; assay type: ADME, organism-based
Procedure, shortened: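 Male CD-1 mice dosed once iv (1 mg/kg) or by oral gavage (5 mg/kg). Brain and plasma collected 1 h post dose (n=3/timepoint). Drug levels by HPLC/MS/MS; brain/plasma ratio calculated from these levels.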

[14] = Half life in CD-1 mouse at 5 mg/kg, po administered as single dose measured up to 24 hrs; assay type: ADME, organism-based; settings: in vivo; procedure, shortened: as §4
[15] = Oral bioavailability in CD-1 mouse at 5 mg/kg administered as single dose measured up to 24 hrs; assay type: ADME, organism-based; settings: in vivo
Procedure, shortened: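 CD-1 mouse PK after single iv (1 mg/kg) and oral gavage (5 mg/kg) dosing, with plasma sampled to 24 h (n=3/timepoint) and measured by HPLC/MS/MS. F(%) = (AUC0-inf po × Dose iv)/(AUC0-inf iv × Dose po) × 100.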

[16] = Cmax in CD-1 mouse at 5 mg/kg, po administered as single dose measured up to 24 hrs; assay type: ADME, organism-based; parameters: route oral, dose 5 mg/kg, time <=24; settings: in vivo; procedure, shortened: as §4
[17] = Tmax in CD-1 mouse at 1 mg/kg, iv administered as single dose measured up to 24 hrs; assay type: ADME, organism-based; settings: in vivo; procedure, shortened: as §3
[18] = AUClast in CD-1 mouse at 5 mg/kg, po administered as single dose measured up to 24 hrs; assay type: ADME, organism-based; parameters: route oral, dose 5 mg/kg, time <=24; settings: in vivo; procedure, shortened: as §4
[19] = Ratio of drug concentration in CD-1 mouse brain to plasma at 0.4 mg/kg, iv measured after 1 hr; assay type: ADME, organism-based

Sequence of Cytochrome P450 2C9 (P11712 whole entry): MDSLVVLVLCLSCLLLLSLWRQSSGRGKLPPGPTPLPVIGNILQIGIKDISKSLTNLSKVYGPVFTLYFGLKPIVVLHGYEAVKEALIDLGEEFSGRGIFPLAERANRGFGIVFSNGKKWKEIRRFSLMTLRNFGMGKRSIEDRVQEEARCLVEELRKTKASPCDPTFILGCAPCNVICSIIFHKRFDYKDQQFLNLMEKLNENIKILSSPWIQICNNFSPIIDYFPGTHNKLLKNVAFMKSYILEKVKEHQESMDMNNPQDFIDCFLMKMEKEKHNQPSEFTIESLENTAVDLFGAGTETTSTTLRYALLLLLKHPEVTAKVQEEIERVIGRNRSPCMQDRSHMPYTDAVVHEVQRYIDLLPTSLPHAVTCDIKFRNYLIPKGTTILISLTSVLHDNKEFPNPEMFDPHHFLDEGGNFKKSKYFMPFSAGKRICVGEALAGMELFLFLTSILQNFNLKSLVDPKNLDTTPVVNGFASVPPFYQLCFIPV
Sequence of Cytochrome P450 2D6 (P10635 whole entry): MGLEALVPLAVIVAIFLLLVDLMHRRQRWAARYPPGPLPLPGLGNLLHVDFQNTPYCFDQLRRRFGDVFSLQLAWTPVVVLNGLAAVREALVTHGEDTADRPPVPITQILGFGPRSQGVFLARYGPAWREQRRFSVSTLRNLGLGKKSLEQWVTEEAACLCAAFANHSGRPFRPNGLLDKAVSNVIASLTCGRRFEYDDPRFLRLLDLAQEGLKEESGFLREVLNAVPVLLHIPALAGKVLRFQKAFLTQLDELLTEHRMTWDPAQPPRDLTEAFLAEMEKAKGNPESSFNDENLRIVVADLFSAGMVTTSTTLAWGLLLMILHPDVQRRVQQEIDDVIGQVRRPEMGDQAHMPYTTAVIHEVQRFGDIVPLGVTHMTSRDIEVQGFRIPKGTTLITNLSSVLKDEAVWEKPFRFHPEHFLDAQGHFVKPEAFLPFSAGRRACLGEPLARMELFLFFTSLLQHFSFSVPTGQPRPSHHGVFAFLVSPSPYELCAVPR
Sequence of Voltage-gated inwardly rectifying potassium channel KCNH2 (Q12809 whole entry): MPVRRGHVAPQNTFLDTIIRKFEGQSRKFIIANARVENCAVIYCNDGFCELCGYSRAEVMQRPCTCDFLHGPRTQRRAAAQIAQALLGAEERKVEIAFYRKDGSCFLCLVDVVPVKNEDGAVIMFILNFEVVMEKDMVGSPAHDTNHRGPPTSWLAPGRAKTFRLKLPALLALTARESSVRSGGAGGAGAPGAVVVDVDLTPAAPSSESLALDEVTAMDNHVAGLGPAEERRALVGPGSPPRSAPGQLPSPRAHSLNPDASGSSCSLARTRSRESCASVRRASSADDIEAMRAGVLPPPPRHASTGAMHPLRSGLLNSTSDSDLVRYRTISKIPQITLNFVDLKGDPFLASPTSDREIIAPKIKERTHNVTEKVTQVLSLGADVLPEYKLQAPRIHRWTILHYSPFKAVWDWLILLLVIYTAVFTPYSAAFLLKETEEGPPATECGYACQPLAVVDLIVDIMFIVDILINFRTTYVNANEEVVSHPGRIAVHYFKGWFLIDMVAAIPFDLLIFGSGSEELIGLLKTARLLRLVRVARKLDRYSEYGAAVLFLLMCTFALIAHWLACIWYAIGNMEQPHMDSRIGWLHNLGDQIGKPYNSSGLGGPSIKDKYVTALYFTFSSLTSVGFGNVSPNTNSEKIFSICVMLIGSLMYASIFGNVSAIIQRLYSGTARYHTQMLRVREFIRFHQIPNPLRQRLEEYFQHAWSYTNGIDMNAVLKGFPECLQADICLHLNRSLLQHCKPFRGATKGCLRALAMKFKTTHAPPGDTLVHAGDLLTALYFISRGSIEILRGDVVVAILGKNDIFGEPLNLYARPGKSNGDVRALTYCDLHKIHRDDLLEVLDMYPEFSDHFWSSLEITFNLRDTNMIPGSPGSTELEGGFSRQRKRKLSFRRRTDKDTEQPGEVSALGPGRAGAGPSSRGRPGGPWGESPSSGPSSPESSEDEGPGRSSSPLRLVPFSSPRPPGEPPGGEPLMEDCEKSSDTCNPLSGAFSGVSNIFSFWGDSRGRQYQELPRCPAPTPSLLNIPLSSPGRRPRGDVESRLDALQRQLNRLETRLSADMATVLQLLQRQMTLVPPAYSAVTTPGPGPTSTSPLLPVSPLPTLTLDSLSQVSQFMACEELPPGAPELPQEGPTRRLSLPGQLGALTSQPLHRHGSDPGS
Sequence of Cytochrome P450 2C19 (P33261 whole entry): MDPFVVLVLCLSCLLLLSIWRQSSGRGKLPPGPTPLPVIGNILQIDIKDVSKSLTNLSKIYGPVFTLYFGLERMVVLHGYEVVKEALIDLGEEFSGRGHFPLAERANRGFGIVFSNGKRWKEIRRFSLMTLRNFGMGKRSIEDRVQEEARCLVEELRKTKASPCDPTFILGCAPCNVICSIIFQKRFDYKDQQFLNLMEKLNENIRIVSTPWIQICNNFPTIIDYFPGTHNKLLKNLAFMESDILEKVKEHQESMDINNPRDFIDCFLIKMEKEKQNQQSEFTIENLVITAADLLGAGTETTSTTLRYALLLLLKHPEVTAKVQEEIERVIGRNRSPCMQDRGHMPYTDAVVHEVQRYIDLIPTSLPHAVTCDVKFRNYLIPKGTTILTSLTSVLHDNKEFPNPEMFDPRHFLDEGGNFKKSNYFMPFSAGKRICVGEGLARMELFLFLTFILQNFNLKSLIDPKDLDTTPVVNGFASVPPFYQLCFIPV
Sequence of Cytochrome P450 3A4 (P08684 whole entry): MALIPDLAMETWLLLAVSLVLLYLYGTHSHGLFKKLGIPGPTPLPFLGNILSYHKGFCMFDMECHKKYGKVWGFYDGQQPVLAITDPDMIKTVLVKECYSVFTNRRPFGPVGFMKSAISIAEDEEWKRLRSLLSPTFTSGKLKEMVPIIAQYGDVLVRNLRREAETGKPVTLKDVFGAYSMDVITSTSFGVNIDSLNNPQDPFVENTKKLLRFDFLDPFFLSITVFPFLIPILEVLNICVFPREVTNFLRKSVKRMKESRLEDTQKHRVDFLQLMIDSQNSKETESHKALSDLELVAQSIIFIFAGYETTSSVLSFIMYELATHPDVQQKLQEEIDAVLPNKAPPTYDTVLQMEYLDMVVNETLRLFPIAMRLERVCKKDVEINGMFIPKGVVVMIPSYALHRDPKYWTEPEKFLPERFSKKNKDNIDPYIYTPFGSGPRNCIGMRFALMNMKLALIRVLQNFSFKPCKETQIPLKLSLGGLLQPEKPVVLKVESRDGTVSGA

SMILES | Stabilty [1] [%] | solubility kinetic [2] [µM] | IC50 (Cytochrome P450 1A2) [µM] | IC50 (Gamma-secretase) [µM] | IC50 (Cytochrome P450 3A4) [µM] | IC50 (Cytochrome P450 2D6) [µM] | IC50 (Cytochrome P450 2C19) [µM] | Stabilty [3] [%] | IC50 (Cytochrome P450 2C9) [µM] | Stabilty [4] [%] | Papp [5] | IC50 [6] [µM] | Ratio [7] | other results
COc1nc(-c2csc(Nc3c4c(nn3CC(F)(F)F)CCC4)n2)ccc1-n1cnc(C)c1 | 66 | 22 (≈ 10.5 µg/mL) | 27 | 0.036 | 1.4 | > 100 | 7.1 | 72 | 11 | 46 | 17.6 10^-6 cm/s |  |  | 
COc1nc(-c2csc(Nc3c4c(nn3CCO)CCCC4)n2)ccc1-n1cnc(C)c1 | 40 | 31 (≈ 14 µg/mL) | > 100 | 0.144 | 30 | > 100 | 76 | 78 | > 100 | 58 | 18 10^-6 cm/s | 2.63 |  | 
COc1nc(-c2csc(Nc3c4c(nn3CC(C)(C)O)CCCC4)n2)ccc1-n1cnc(C)c1 | 12 | 22 (≈ 10.6 µg/mL) | > 100 | 0.038 |  | > 100 | 3.9 | 57 | 9 | 78 | 17.5 10^-6 cm/s |  |  | 
COc1nc(-c2csc(Nc3c4c(nn3C(C)(C)C)CCCC4)n2)ccc1-n1cnc(C)c1 | 19 | 34 (≈ 15.8 µg/mL) | 9.1 | 0.071 | 5.3 | > 100 | 12 | 63 | 47 | 23 | 14.8 10^-6 cm/s | 7.18 | 0.9 | 
COc1nc(-c2csc(Nc3c4c(nn3C)CCC4)n2)ccc1-n1cnc(C)c1 | 76 | 44 (≈ 17.9 µg/mL) | > 100 | 0.08 | 4.5 | > 100 | 37 | 71 | > 100 | 75 | 22.3 10^-6 cm/s | 0.92 | 1.9 | Vdss [8]: 3.18 L/kg; Cmax [9]: 0.478 µg/mL; AUClast [10]: 0.723 µg·h/mL; t1/2 [11]: 1.9 h; Tmax [12]: 1 h; BPR [13]: 0.22; t1/2 [14]: 1.6 h; F [15]: 74.6%; Cmax [16]: 0.58 µg/mL; Tmax [17]: 4.98 min; AUClast [18]: 2.7 µg·h/mL; BPR [19]: 0.21
